Read-outs that look alike come from different tables or passages of the source.
Legend:
[1] = target: T1, MBP-CpHDAC3 (recombinant CpHDAC3) (Cryptosporidium parvum, UniProt Q5CPX0); experiment: Fluor de Lys fluorogenic deacetylase assay; assay type: biochemical
T1 sequence (Q5CPX0 1-973): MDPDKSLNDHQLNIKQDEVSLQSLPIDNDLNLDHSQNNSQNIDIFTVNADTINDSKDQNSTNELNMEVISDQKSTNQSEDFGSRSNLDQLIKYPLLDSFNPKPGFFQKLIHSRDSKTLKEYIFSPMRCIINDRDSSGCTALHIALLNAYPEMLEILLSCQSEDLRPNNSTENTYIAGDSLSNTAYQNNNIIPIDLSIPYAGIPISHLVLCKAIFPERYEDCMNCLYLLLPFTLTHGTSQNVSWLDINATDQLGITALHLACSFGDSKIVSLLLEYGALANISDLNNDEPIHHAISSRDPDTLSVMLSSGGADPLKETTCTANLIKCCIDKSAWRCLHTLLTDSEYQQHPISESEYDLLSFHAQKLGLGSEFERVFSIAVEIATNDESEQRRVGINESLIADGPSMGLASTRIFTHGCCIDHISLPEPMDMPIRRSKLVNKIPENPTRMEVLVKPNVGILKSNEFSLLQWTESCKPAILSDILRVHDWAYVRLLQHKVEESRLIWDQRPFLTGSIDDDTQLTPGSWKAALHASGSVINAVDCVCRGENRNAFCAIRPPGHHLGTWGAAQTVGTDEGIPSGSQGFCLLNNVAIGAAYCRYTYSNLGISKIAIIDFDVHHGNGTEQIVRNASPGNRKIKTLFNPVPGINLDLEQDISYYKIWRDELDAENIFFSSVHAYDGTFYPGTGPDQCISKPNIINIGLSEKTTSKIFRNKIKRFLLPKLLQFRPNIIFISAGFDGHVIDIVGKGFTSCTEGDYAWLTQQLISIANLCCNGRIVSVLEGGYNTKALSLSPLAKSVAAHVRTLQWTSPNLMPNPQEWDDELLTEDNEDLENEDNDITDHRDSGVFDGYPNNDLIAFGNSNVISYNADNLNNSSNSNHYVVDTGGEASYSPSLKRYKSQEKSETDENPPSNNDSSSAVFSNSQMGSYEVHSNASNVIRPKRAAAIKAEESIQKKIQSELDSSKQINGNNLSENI

[2] = test system: Pf lipase (Pseudomonas fluorescens lipase); experiment: fluorescent esterase assay; assay type: biochemical; details: pH 6.8, 25 °C, 1 mM MgCl2
Summary of the method: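 Commercial lipase, stored in glycerol-containing buffer at −20 °C, was used at 4.6 nM final. Acetyl, propionyl or butyryl 4-methylumbelliferyl esters were freshly diluted in ice-cold buffer (137 mM NaCl, 2.7 mM KCl). Reactions ran at 25 °C, with fluorescence (Ex 355, Em 444) read every minute and converted via a 4-methylumbelliferone standard curve. No-protein backgrounds were subtracted, and 10-min points were used. Km came from non-linear fits of duplicate/triplicate reactions.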

[3] = target: T1, MBP-CpHDAC3 (recombinant CpHDAC3); experiment: Fluor de Lys fluorogenic deacetylase assay; assay type: biochemical; details: pH 8.1, 20 °C, 1 mM MgCl2
[4] = substrate: CC(=O)Oc1ccc2c(C)cc(=O)oc2c1; experiment: fluorescent esterase assay; assay type: biochemical, Cryptosporidium parvum; details: pH 6.8, 25 °C, 1 mM MgCl2
[5] = substrate: CCC(=O)Oc1ccc2c(C)cc(=O)oc2c1; experiment: fluorescent esterase assay; assay type: biochemical, Cryptosporidium parvum; details: pH 6.8, 25 °C, 1 mM MgCl2

For `C=C[C@@H](O)[C@@H]1O[C@H]1/C=C/[C@@H]1O[C@H]1[C@@H](C)O` [Depudecin], the IC50 [1] was 86 ± 2.4 nM.

With `CCCC(=O)Oc1ccc2c(C)cc(=O)oc2c1` [4-methylumbelliferyl-butyrate] the Km ([2]; read-out: Butyryl esterase / Km) was 260 ± 30 µM.

`O=C(CCCCCCC(=O)Nc1ccccc1)NO` [Vorinostat] gave an IC50 [1] of 89 ± 7.9 nM.

`CC(/C=C/C(=O)NO)=C\[C@@H](C)C(=O)c1ccc(N(C)C)cc1` [Trichostatin A] was tested, and the IC50 [1] was 18 ± 1.3 nM.

`Cn1cc(C(=O)Cc2ccccc2)cc1C=CC(=O)NO` [APHA 8] was tested, and the IC50 [1] was 310 ± 1.2 nM.

Molecule `CCC(=O)Oc1ccc2c(C)cc(=O)oc2c1` [4-methylumbelliferyl-propionate] has a Km ([2]; read-out: Propionyl esterase / Km) of 710 ± 390 µM.

In the case of `CC(=O)Oc1ccc2c(C)cc(=O)oc2c1` [4-methylumbelliferyl-acetate], the Km ([2]; read-out: Acetyl esterase / Km) is reported as 230 ± 48 µM.

Fluor de Lys substrate was tested, and the Km [3] was 61 ± 3.4 µM.

B1: MBP-CpHDAC3 (recombinant CpHDAC3) (Cryptosporidium parvum Iowa II) (protein)
chain: T1 sequence (Q5CPX0 1-973)
B1 showed a Km [4] of 89 ± 18 µM, a kcat [4] of 0.01 ± 0.00089 s⁻¹ and a Km [5] of 77 ± 30 µM. The kcat [5] was 0.00058 ± 9.2e-05 s⁻¹.
